The structures appear in SMILES notation. Active and inactive are the calls of the source.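 Rule for the calls: active = inhibition of at least 50%; inactive = inhibition below 50%.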

Sequence of NADPH oxidase 1 (Homo sapiens) (Q9Y5S8 whole entry, looked up): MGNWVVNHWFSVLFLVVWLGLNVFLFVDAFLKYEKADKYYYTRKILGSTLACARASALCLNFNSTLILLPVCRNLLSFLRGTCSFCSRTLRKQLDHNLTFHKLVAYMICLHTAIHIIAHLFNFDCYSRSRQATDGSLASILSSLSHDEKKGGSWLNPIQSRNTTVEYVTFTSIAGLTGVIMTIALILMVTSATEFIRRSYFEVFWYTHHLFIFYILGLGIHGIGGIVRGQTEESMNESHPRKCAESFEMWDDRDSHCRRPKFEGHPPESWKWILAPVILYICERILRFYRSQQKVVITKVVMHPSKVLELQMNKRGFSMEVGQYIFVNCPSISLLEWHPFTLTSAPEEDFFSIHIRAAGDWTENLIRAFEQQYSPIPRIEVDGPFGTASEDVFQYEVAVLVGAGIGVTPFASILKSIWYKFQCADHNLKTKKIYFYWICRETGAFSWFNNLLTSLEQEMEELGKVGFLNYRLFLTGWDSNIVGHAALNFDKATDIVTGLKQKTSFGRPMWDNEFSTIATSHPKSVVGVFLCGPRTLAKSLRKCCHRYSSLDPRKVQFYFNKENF

The experiment concerns the target NADPH oxidase 1 (Homo sapiens) (UniProt Q9Y5S8). Description: NOX1 inhibitors in colonic epithelial cells, confirmation, luminescence, HT29 cells (AID 2541). Conditions: luminol ROS chemiluminescence, 1 h, at 3.3 µM, active compounds read high. The procedure, abridged: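 Assay system: HT29 colon epithelial cell line with endogenous NOX1; schedule: compound exposure 1 h before probe; detection: luminol chemiluminescence of intracellular ROS; measure: % inhibition of luminescence; replication: triplicate wells per compound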
As for `O=C(O)/C(=N/Nc1ccccc1O)c1ccccc1`, the inhibition (commonly the relative decrease from the control value, in per cent) was 62.5%. The same measure for `CCS(=O)(=O)c1ccc(O)c(NC(=O)c2ccccc2C(=O)O)c1`: -41.4% (inactive); for `O=C(Oc1ccccc1N1CCOCC1)c1cccnc1Oc1ccccc1`: 71.9%. Regarding `CC1=CC(=O)C(CCC2=CC(=O)C(C)=CC2=O)=CC1=O`, the inhibition was 10.4% (inactive). The same measure for `O=S(=O)(Nc1ccc(N2CCCCC2)cc1)c1ccccc1`: 85.4%. The value for `Cc1cc(C)cc(NC(=O)Nc2ccc(N3CCCCC3)cc2)c1` was 74.4%; that for `CC(=O)c1ccc(NCN2C(=O)/C(=C\N(C)C)NC2=S)cc1` was 59.2%; that for `Cc1cc(C(=O)NNc2cc(Cl)ccc2Cl)no1` was 108%.

With `CCOc1ccccc1Nc1n[nH]c(=S)s1`, the inhibition was 81.5%.

Turning to `Cc1csc2ncnc(NNS(=O)(=O)c3cc(C(F)(F)F)cc(C(F)(F)F)c3)c12`, the inhibition is 81.6%.

As to `Cc1cc(S(=O)(=O)NNc2ncnc3cc(C(C)(C)C)sc23)c(C)cc1Cl`, the inhibition is 71%. The same measure for `ON/C=N/c1nnc(C(F)(F)F)s1`: 63.1%; for `COCCCNC(=S)NNC(=S)Nc1ccccc1`: 70.1%.

Turning to `CN(C)c1ccc(/C=N/Nc2c(Cl)cncc2Cl)cc1`, the inhibition is 73.6%. The value for `S=C(NNc1nccc(-c2cccnc2)n1)Nc1ccccc1` was 88.4%; that for `Cc1oc(-c2ccc(Cl)cc2)cc1C(=O)O/N=C(\N)Cc1nc2cccnc2n1C1CC1` was -17.1% (inactive); that for `O=C1C=C(I)C(=O)C=C1I` was 60.4%.

For `COc1ccc(N(C)CC(=O)O)c(C(=O)O)c1`, the inhibition is 75%. The value for `O=C1c2ccccc2C(=O)N1CNc1ccc(N2CCOCC2)cc1` was 11.1% (inactive). The same measure for `CC(C)(C)c1csc(NNC(=O)c2ccc(Cl)cc2)n1`: 81.8%. The value for `COc1cc(-c2nc(-c3ccccc3)c(-c3ccccc3)[nH]2)ccc1O` was 84.1%; that for `c1ccc2c(c1)Nc1nc3ccccc3nc1N2` was 79.7%; that for `Nc1nc(Nc2ccccc2)n[nH]1` was 73.6%. For the molecule `N#Cc1c(N)sc2c1CCc1ccccc1-2`, the inhibition is 103%. The same measure for `COc1ccc(Cl)cc1NC(=O)Nc1ccc(N(C)C)cc1`: 88.8%; for `CCC(CO)Nc1nc2c([nH]1)c(=O)n(C)c(=O)n2C` (stereo unspecified): -32.2% (inactive).

Turning to `O=C(Oc1ccccc1N1CCOCC1)c1cccs1`, the inhibition is 87.8%. As to `Nc1nc(NCc2c(Cl)cccc2Oc2ccccc2)n[nH]1`, the inhibition is 74.1%. The value for `Cc1ccccc1C(=O)Oc1ccc(-c2csnn2)cc1` was 54.9%.

For `S=c1[nH]cc(-c2ccc(Br)cc2)[nH]1`, the inhibition is 70.8%. For the molecule `O=C(Nc1ccc(Cl)cc1)Oc1ccccc1N1CCSCC1`, the inhibition is 56.4%. The same measure for `O=C(NNc1c([N+](=O)[O-])cc(C(F)(F)F)cc1[N+](=O)[O-])c1ccccc1-n1cccc1`: 78%; for `O=[N+]([O-])c1cc(C(F)(F)F)ccc1Oc1ccc(-c2nnco2)cc1`: 58.8%. The same measure for `O=c1[nH][nH]c2cccc(F)c12`: 9.8% (inactive); for `CCN(CC)c1ccc(N=C2C=CC(=O)c3ccccc32)c(C)c1`: 23.7% (inactive); for `CCOC(=O)c1nsc(/C(C)=N/Nc2ccccc2)c1N`: 16% (inactive).

For `COc1cccc(NC(=S)NNc2ccc([N+](=O)[O-])cc2)c1`, the inhibition is 89.2%.

With `CC(=O)/C(C=Nc1cc(C)c(O)c(Cl)c1)=C(\C)O`, the inhibition was -27.6% (inactive). Turning to `Cn1nc(-c2ccccc2)c(O)c(N=Nc2ccccc2)c1=O`, the inhibition was 88.9%.

Consider `O=C(Nc1ccc(Cl)cc1Cl)c1cc([N+](=O)[O-])cc2c1-c1ccc([N+](=O)[O-])cc1C2=O`, for which the inhibition was -22.8% (inactive).

For `CC(=O)Oc1ccc(OC(C)=O)c2c1[C@@H]1C=C[C@H]2CC1`, the inhibition was 75.9%. The value for `O=C(N/N=C/c1ccc(O)cc1)N/N=C/c1ccc(O)cc1` was 76.7%. As for `COc1cc2ncnc(NNS(=O)(=O)c3cc(C)c(Cl)cc3C)c2cc1OC`, the inhibition is 93%.

Turning to `COc1cccc(C(=O)CSc2nsc(SCC(=O)c3cccc(OC)c3)c2C#N)c1`, the inhibition was 44.1% (inactive). The value for `CN(C)c1ccc(NC(=O)Nc2ccc(OCc3ccccc3)cc2)cc1` was 90.2%; that for `O=C(NNc1c([N+](=O)[O-])cc(C(F)(F)F)cc1[N+](=O)[O-])c1ccco1` was 92.8%.

As to `CCOC(=O)C(=CNNc1ccnc2cc(Cl)ccc12)C(=O)OCC`, the inhibition was 87.5%. On to `O=c1[nH]nc(N2CCSCC2)[nH]1`, for which the inhibition is 96.6%. With `CCN(CC)c1ccc(NC(=O)C2CCCCC2)c(N(CC)CC)n1`, the inhibition was 37% (inactive). The same measure for `O=C(Oc1ccccc1N1CCCCC1)c1ccco1`: 95%; for `CCC(=O)Nc1ccc2c(c1)N(CC)C(C)(C)CC2C` (stereo unspecified): 65.4%. The value for `CC1CN(c2ccc(NC(=S)NN)cc2)CC(C)O1` (stereo unspecified) was 59.5%; that for `COC(=O)c1sccc1-c1ccc(CN2CCCc3cc(OC)ccc32)o1` was 74.1%. The same measure for `O=C1C=CC(=O)N1CCc1ccccc1`: 11.1% (inactive).

On to `CC[n+]1c(C)csc1Nc1ccc(N2CC(C)OC(C)C2)cc1` (stereo unspecified), for which the inhibition was 89.3%.

For the molecule `CC(C)(C)c1cc2nc(C(F)(F)F)cc(NNC(=O)Nc3ccc(OC(F)(F)F)cc3)n2n1`, the inhibition was 11.4% (inactive). The same measure for `COc1cccc(NC(=S)NNC(=S)NC2CC3CCC2C3)c1` (stereo unspecified): 78.9%; for `O=c1[nH]c2ccsc2c(=O)n1CCO`: 95.7%; for `COc1ccccc1NNC(=O)c1cc(C(C)(C)C)nn1Cc1ccccc1`: 92.4%. Regarding `FC(F)(F)c1ccc2c(c1)Nc1ccccc1S2`, the inhibition is 86.9%. The same measure for `Cc1cc(S(=O)(=O)NNc2ncnc3c2cnn3C)c(C)cc1Cl`: 102%; for `Cc1ccc(SC#N)c(N)n1`: 63.2%; for `Cc1cc(Br)c(NC(=S)NNc2ccccc2)c(Br)c1`: 76.9%. The same measure for `COc1ccc(OC(=O)c2ccc3ncccc3c2)cc1`: 51.6%; for `O=[N+]([O-])c1cc(C(F)(F)F)cc([N+](=O)[O-])c1Sc1ncc2ccccn12`: -0.1% (inactive); for `CCC(=O)N1c2cc(Cl)ccc2-n2c(nn(C(=O)CC)c2=O)N1C(=O)CC`: 81.7%.

On to `Nc1nc(NCc2ccccn2)n[nH]1`, for which the inhibition is 78.6%.

On to `Nc1nc2[nH]c(=S)[nH]c2c(=O)[nH]1`, for which the inhibition is 29.6% (inactive). The value for `Cn1ncc(C(=O)NC(=O)Nc2ccc(F)cc2)c1[N+](=O)[O-]` was 6.3% (inactive). For `O=C(Oc1cccc2[nH]ccc12)c1ccc(C(F)(F)F)cc1`, the inhibition is 30.4% (inactive). The value for `CCn1c(-c2cc(-c3ccccc3)sc2N)n[nH]c1=S` was -5.1% (inactive); that for `c1ccc2c(c1)NC(c1ccc3c(c1)OCO3)O2` (stereo unspecified) was -39.8% (inactive); that for `CCC1=Nc2cccc3cccc(c23)N1` was 14% (inactive).

On to `O=C(Oc1ccccc1N1CCCCC1)c1sc2ccccc2c1Cl`, for which the inhibition was 84.3%. The value for `CCOC(=O)C1=C(Nc2ccc(OC(C)=O)cc2)C(=O)N(C(C)(C)C)C1` was 72.9%; that for `CSC1=NS(=O)(=O)c2c(C)nn(C)c2S1` was 33.3% (inactive); that for `CN(C)c1ccc(NC(=O)Nc2cccs2)cc1` was 48.3% (inactive). The value for `NS(=O)(=O)c1ccc(NNC(=O)c2c(F)cccc2Cl)cc1` was 74.3%; that for `COc1cc2ncnc(NNC(=O)c3cccs3)c2cc1OC` was 70.5%. Take `Cc1noc(C)c1C(=O)Nc1ccc(N2CCOCC2)nc1N1CCOCC1`: the inhibition was 97.5%. The value for `COC(=O)C1=C(Nc2ccc(O)cc2)CSC1` was 63.7%. The value for `CC1(C)CC(Nc2ccc(Nc3ccccc3)cc2)CC(C)(C)N1` was 61.5%; that for `COc1ccc(OC)c(S(=O)(=O)c2ccc([N+](=O)[O-])cc2Cl)c1` was 43.9% (inactive). The value for `Cc1nc(C(F)(F)F)c(C(=O)NNc2ncc(C(F)(F)F)cc2Cl)s1` was 101%; that for `CN(NC=C(C#N)C#N)c1ccccc1[N+](=O)[O-]` was 100%.

`Cn1cnc(S(=O)(=O)Nc2ccc(N3CCCCC3)cc2)c1`: the inhibition is 77.2%. The same measure for `COc1ccc(C(=O)NNc2c([N+](=O)[O-])cc(C(F)(F)F)cc2[N+](=O)[O-])cc1`: 88.1%; for `O=C(Nc1ccc(N2CCCCC2)cc1)Nc1ccccc1OC(F)(F)F`: 73.9%; for `O=c1c2c(-c3ccc([N+](=O)[O-])cc3)onc2n(-c2ccccc2)c(=O)n1-c1ccccc1`: 29% (inactive). The same measure for `CCN(CC)c1ccc(NC(=O)c2c(F)cccc2F)c(N(CC)CC)n1`: 37.1% (inactive); for `Cc1ccc(NCN2C(=O)c3ccc([N+](=O)[O-])cc3C2=O)cc1`: 17.8% (inactive); for `Nc1nc(NCc2ccccc2OC(F)(F)F)n[nH]1`: 78.4%.

On to `COc1ccc2c(c1)CCCN2Cc1c[nH]c2ccccc12`, for which the inhibition was 26.5% (inactive). For the molecule `Cc1cc(Cl)ccc1NC(=S)NNC(=S)Nc1ccc(F)cc1`, the inhibition was 89%. The same measure for `CC(C)C(=O)NNc1nc2c(c(=O)n(C)c(=O)n2C)n1Cc1ccc(Cl)cc1`: 76.1%; for `O=c1c(Cl)c2oc3ccccc3nc-2c2ccccc12`: 56.3%.

Source of the values: PubChem BioAssay AID2541 (The Scripps Research Institute Molecular Screening Center, 2010).
